Measurements as given in the array DNA melting data of Ke et al. (doi:10.1101/2024.01.08.574731).

What was measured:
[1] = folding enthalpy; higher = less favourable; fluorescence melt of hairpins on a sequencing array, two-state fit; details: sodium 0.088 M
Summary of the method: (§1)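 To match UV melts, fitted temperatures were raised by 9.35 °C. These fits were bootstrapped two-state models that gave melting temperature and folding enthalpy, combined by inverse variance over four replicates. The input was normalised Cy3 fluorescence of library hairpins with annealed Cy3 and quencher oligos on a sequenced MiSeq flow cell, imaged in 50 mM Na-HEPES pH 8.0, 25 mM NaCl in 2.5 °C steps up to 60 °C.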

[2] = melting temperature; fluorescence melt of hairpins on a sequencing array, two-state fit, raised by 9.35 °C to match UV melts; details: sodium 0.088 M
Summary of the method: as §1

Row | Sequence | folding enthalpy [1] [kcal/mol] | Tm [2] [°C]
1 | GAACCCGAAAGGGTTTTC ((((((....)))..))) | -13.4 | 55.9
2 | GCCCTGCGAAAGCACAGC ((..(((....)))..)) | -8.54 | 27.4
3 | GTCGGTCGAAAGACGGAC (((.(((....))).))) | -34.8 | 59.1
4 | GAGTCGGAAACGACTC ((((((....)))))) | -37.5 | 65.9
5 | GTTCGGGGAAACCCGAAC (((((((....))))))) | -39.6 | 69
6 | GGGATGCCGAAAGGCCCC (((..(((....)))))) | -15.6 | 46.6
7 | GCGATGTTTCGC ((((....)))) | -22.9 | 51.4
8 | GGGGGCGAAAGCCAGCCC ((((((....)))..))) | -14.1 | 51.8
9 | GCAAAGCGAAAGCCTCGC ((.(.((....)).).)) | -7.59 | 27.9
10 | GTAGTACGAAAGTAGTAC (((.(((....))).))) | -33.5 | 47.3
11 | GGCGATGGAAACATTGCC (((.(((....))).))) | -47.2 | 55.2
12 | GTTTGGGGAAACTCAAGC (.(((.(....).))).) | -12.2 | 27.1
13 | GACAACGAAAGTTAGTC ((((((....))).))) | -24.7 | 42.4
14 | GATCATCGGCATGATC ((((((....)))))) | -32 | 44.7
15 | GGTGGCCGAAAGGCTACC (((.(((....))).))) | -29.6 | 67.3
16 | GGGGGCGAAAGCCATCCC ((((((....)))..))) | -13.5 | 51.5
17 | GGATCCGAAAGGAGTCC ((((((....))).))) | -18.5 | 47.9
18 | GTCTTACGAAAGTAGAC (((.(((....)))))) | -23.8 | 43.4
19 | GCAACCGAAAGGTCTGC ((((((....))).))) | -22.7 | 47.6
20 | GGGGTCGAAAGACTCCC ((((((....))).))) | -30.9 | 57
21 | CGCCACGGAAACGTCGCG (((.(((....))).))) | -39.2 | 48.3
22 | GCCCTCGAAAGAGTTGGC ((((((....)))..))) | -23.2 | 44
23 | GTTATAGGAAACTGTAAC ((((.((....)).)))) | -27.2 | 34

Row | Sequence | folding enthalpy [1] [kcal/mol] | Tm [2] [°C]
24 | GCTCGACGAAAGTCAAGC (((.(((....))).))) | -27.7 | 51.8
25 | GATCATCGAGATGATC ((((((....)))))) | -45.2 | 54.2
26 | GGAATCGAAAGATTGTCC ((((((....)))..))) | -11.1 | 27.2
27 | GCCAGTGGAAACACTGAC (.(((((....))))).) | -15.8 | 46.1
28 | GTGCTTGGAAACGAGTAC ((.((.(....).)).)) | -19.3 | 35
29 | GCTACTCGAAAGAGGAGC (((.(((....))).))) | -37.4 | 61.6
30 | GGGATACCGAAAGGTCCC (((..(((....)))))) | -17.4 | 45.2
31 | GCTGAGGCGAAAGCCAGC (((..(((....)))))) | -22.3 | 52.8
32 | GTCCAAGGAAACTTAGAC (((.(((....))).))) | -13.7 | 24.5
33 | GTGGCCGAAAGGCCGCAC ((((((....)))..))) | -9.1 | 62.9
34 | GCGACTCCTCGC ((((....)))) | -23.9 | 48.6
35 | CGAACGGAAACGTTATCG ((((((....)))..))) | -14.6 | 28.8
36 | GGGTGGCGAAAGCCTCCC (((.(((....))).))) | -28 | 66.2
37 | GACTGTGGAAACACGGTC (((.(((....))).))) | -40.6 | 52.2
38 | GCAGGCGAAAGCCCATGC ((((((....)))..))) | -13.2 | 41.4
39 | GAATCCGGAAACAGATTC (((((.(....).))))) | -19.5 | 31.3
40 | GAAAGCGGAAACGCTTCC (.(((((....))))).) | -12.3 | 41.4
41 | GATCCCACTGGGGATC ((((((....)))))) | -30.7 | 62.4
42 | GCGGACGAAAGTCATCGC ((((((....)))..))) | -25.7 | 50.1
43 | GTCATTCGAAAGAAGAC (((.(((....)))))) | -16.5 | 33
44 | GCTGATGGAAACGTCAGC (((((.(....).))))) | -40.3 | 53.3
45 | GCACAGCGAAAGCTGAGC ((.((((....)))).)) | -17.2 | 63.4
46 | GATCTGCTACCAGATC ((((((....)))))) | -37.4 | 48.8

Row | Sequence | folding enthalpy [1] [kcal/mol] | Tm [2] [°C]
47 | GCAGTAGGAAACTACCGC ((.((((....)))).)) | -22.5 | 41
48 | GCCTTCGAAAGAAAGGGC ((((((....)))..))) | -29.4 | 43.1
49 | GCGTACGAAAGTATCGC ((((((....))).))) | -39.6 | 53.4
50 | GATCCCTTTAGGGATC ((((((....)))))) | -39.3 | 68.9
51 | GATTTAGGAAACTGAATC ((((.((....)).)))) | -26.4 | 33.1
52 | GTCGACGGAAACATCGAC (((((.(....).))))) | -39.8 | 46.3
53 | GTAGGGCGAAAGCCTTAC (((.(((....))).))) | -20.2 | 50.4
54 | GATCTGTAACCAGATC ((((((....)))))) | -29.3 | 46.8
55 | ACGAGGAAACTCGT (((((....))))) | -26 | 50.3
56 | GCCGAGGGAAACCCCGGC ((((.((....)).)))) | -40.2 | 59.9
57 | GAATGCGAAAGCACTTC ((((((....))).))) | -16.2 | 40.9
58 | GCAAAACGAAAGTTATGC (((.(((....))).))) | -28.9 | 45.8
59 | GATCTTGAAAAGATC ((((((...)))))) | -33.5 | 54.8
60 | GCAAATGGAAACATTTAC (.(((((....))))).) | -13.5 | 28.1
61 | GCGATAACTCGC ((((....)))) | -21.1 | 45.9
62 | GTAAACGAAAGTTGTAC ((((((....))).))) | -13.7 | 31.2
63 | GTCCAAACGAAAGTTGAC (((..(((....)))))) | -16.8 | 31.6
64 | GATCACTGAGTGATC ((((((...)))))) | -40.1 | 55.2
65 | GAGGGACGAAAGTCACTC (((.(((....))).))) | -31.2 | 65.6
66 | GATCGGCAAACCGATC ((((((....)))))) | -36.1 | 56.5
67 | GATCGTACAGACGATC ((((((....)))))) | -54.1 | 52.5
68 | GCAGACGAAAGTCTCTGC ((((((....)))..))) | -14.8 | 44.1
69 | GAGAACGGAAACATTCTC (((((.(....).))))) | -23.5 | 30.1
